What was measured:
[1] = Biodistribution in rat heart was determined after 24 hours of intravenous administration of the compound; [125I]- is used as radioactive isotope; type: ADME, organism-based; conditions: in vivo
Outline: (§1)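 Rats under ether anesthesia, three per group, received 10 μCi tracer in 0.2 mL saline into the femoral vein. They were killed by cardiac excision under ether at each time point. Organs were removed, weighed and counted. Percent dose per organ was calculated against a 1%-of-injected-dose standard counted at the same time.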

[2] = Biodistribution in rat skin was determined after 60 min of intravenous administration of the compound; [125I]- is used as radioactive isotope; type: ADME, organism-based, Zone of skin; conditions: in vivo, 1 h
Outline: (§2)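 Rats, three per group, under ether anaesthesia, received 10 μCi of [¹²⁵I]-labelled tracer in 0.2 mL saline into the femoral vein. They were killed by cardiac excision under ether at each time point. Organs were removed, weighed and counted. Percent dose per organ was calculated against counts of a 1% aliquot of the injected dose (100-fold diluted) counted at the same time.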

[3] = Regional brain distribution in rat cortex was determined after 30 min of intravenous administration of the compound; [125I]- is used as radioactive isotope; type: ADME; conditions: in vivo, 0.5 h
Outline: (§3)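 Rats, three per group, injected with 10 μCi tracer in 0.2 mL saline via the femoral vein under ether anesthesia and killed by cardiac excision at the stated time. Cortex (frontal plus occipital), striatum, hippocampus, cerebellum and hypothalamus were dissected, weighed and gamma-counted. Values are % dose/g, calculated by comparison with counts of a 100-fold diluted aliquot of the injected dose.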

[4] = Biodistribution in rat blood was determined after 11 hours of intravenous administration of the compound; [125I]- is used as radioactive isotope; type: ADME, organism-based; conditions: in vivo; outline: as §1
[5] = Biodistribution in rat kidney was determined after 240 min of intravenous administration of the compound; [125I]- is used as radioactive isotope; type: ADME, organism-based; conditions: in vivo, 4 h; outline: as §1
[6] = Biodistribution in rat spleen was determined after 30 min of intravenous administration of the compound; [125I]- is used as radioactive isotope; type: ADME, organism-based; conditions: in vivo, 0.5 h; outline: as §2
[7] = Distribution ratio in cortex and cerebellum was determined after 60 min of intravenous administration of the compound; [125I]- is used as radioactive isotope; type: ADME, tissue-based; conditions: rat, 1 h
Outline: (§4)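 After femoral-vein injection of 10 μCi [¹²⁵I] tracer in 0.2 mL saline under ether anaesthesia (three rats per group), brain regions were dissected, weighed and counted: cortex (frontal plus occipital), hippocampus, hypothalamus and cerebellum. %dose/g was calculated against a diluted injected-dose standard. Ratio = (region − cerebellum)/cerebellum on a %dose/g basis, with cerebellum as the background region.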

[8] = Regional brain distribution in rat cortex was determined after 11 hours of intravenous administration of the compound; [125I]- is used as radioactive isotope; type: ADME; conditions: in vivo; outline: as §3
[9] = Distribution ratio in hypothalamus and cerebellum was determined after 60 min of intravenous administration of the compound; [125I]- is used as radioactive isotope; type: ADME, tissue-based; conditions: rat, 1 h
Outline: (§5)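 Rats, three per group, given 10 μCi tracer in 0.2 mL saline into the femoral vein under ether anesthesia, then killed by cardiac excision at the stated time. Brain regions were dissected, weighed and counted. Percent dose/g was calculated against a 1% diluted aliquot of the injected dose. The ratio is (region − cerebellum)/cerebellum on a % dose/g basis, with cerebellum as background.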

[10] = molecular target: Sodium-dependent dopamine transporter (Homo sapiens, UniProt Q01959); experiment: Binding affinity for dopamine transporter expressed in […] cells; type: cell-based
Chain of Sodium-dependent dopamine transporter (Q01959 whole entry): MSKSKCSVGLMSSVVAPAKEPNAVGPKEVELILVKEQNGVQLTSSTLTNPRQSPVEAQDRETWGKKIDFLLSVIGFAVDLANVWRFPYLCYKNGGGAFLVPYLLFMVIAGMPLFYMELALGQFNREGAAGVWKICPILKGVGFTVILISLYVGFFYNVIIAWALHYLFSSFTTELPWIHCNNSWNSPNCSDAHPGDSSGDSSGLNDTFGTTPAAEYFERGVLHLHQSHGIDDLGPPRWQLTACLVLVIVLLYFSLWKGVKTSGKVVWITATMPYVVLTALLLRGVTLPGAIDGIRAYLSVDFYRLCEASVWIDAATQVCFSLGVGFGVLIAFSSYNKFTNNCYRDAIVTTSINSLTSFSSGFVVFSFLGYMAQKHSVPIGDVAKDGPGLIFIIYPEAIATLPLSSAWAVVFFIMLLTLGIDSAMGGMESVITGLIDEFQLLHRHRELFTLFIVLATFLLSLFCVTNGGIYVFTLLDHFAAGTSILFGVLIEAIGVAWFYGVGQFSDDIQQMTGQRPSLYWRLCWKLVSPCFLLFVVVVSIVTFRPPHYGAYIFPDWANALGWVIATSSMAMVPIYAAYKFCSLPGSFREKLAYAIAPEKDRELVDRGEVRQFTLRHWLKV
Outline: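 Membranes from confluent pig kidney LLC-PK₁ cells stably expressing the respective transporter, homogenized and pelleted, 30–40 μg protein. Incubated with 0.4 nM [¹²⁵I]IPT or [¹²⁵I]IDAM and 8–10 competitor concentrations (10⁻¹⁰ to 10⁻⁵ M) in 50 mM Tris-HCl pH 7.4, 120 mM NaCl, 0.1% BSA, 1 h at room temperature. Nonspecific binding was defined with 10 μM CFT for IPT and 1 μM IDAM for IDAM. Filtration, gamma counting, nonlinear regression for Ki.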

[11] = Biodistribution in rat kidney was determined after 30 min of intravenous administration of the compound; [125I]- is used as radioactive isotope; type: ADME, organism-based; conditions: in vivo, 0.5 h; outline: as §1
[12] = Biodistribution in rat kidney was determined after 2 min of intravenous administration of the compound; [125I]- is used as radioactive isotope; type: ADME, organism-based; conditions: in vivo; outline: as §1
[13] = Regional brain distribution in rat striatum was determined after 11 hours of intravenous administration of the compound; [125I]- is used as radioactive isotope; type: ADME, tissue-based; conditions: in vivo; outline: as §3
[14] = Biodistribution in rat brain was determined after 240 min of intravenous administration of the compound; [125I]- is used as radioactive isotope; type: ADME, organism-based; conditions: in vivo, 4 h; outline: as §1
[15] = Biodistribution in rat lung was determined after 30 min of intravenous administration of the compound; [125I]- is used as radioactive isotope; type: ADME, organism-based; conditions: in vivo, 0.5 h; outline: as §1
[16] = Biodistribution in rat blood was determined after 6 hours of intravenous administration of the compound; [125I]- is used as radioactive isotope; type: ADME, organism-based; conditions: in vivo; outline: as §1
[17] = Biodistribution in rat heart was determined after 11 hours of intravenous administration of the compound; [125I]- is used as radioactive isotope; type: ADME, organism-based; conditions: in vivo; outline: as §1
[18] = Biodistribution in rat muscle was determined after 60 min of intravenous administration of the compound; [125I]- is used as radioactive isotope; type: ADME, organism-based, Muscle tissue; conditions: in vivo, 1 h; outline: as §2
[19] = Biodistribution in rat spleen was determined after 120 min of intravenous administration of the compound; [125I]- is used as radioactive isotope; type: ADME, organism-based; conditions: in vivo, 2 h; outline: as §2
[20] = Biodistribution in rat liver was determined after 240 min of intravenous administration of the compound; [125I]- is used as radioactive isotope; type: ADME, organism-based; conditions: in vivo, 4 h; outline: as §1
[21] = Distribution ratio in hypothalamus and cerebellum was determined after 11 hours of intravenous administration of the compound; [125I]- is used as radioactive isotope; type: ADME, tissue-based; conditions: rat; outline: as §4
[22] = Distribution ratio in cortex and cerebellum was determined after 240 min of intravenous administration of the compound; [125I]- is used as radioactive isotope; type: ADME, tissue-based; conditions: rat, 4 h; outline: as §4
[23] = Biodistribution in rat liver was determined after 120 min of intravenous administration of the compound; [125I]- is used as radioactive isotope; type: ADME, organism-based; conditions: in vivo, 2 h; outline: as §1
[24] = Regional brain distribution in rat cortex was determined after 6 hours of intravenous administration of the compound; [125I]- is used as radioactive isotope; type: ADME; conditions: in vivo; outline: as §3
[25] = Regional brain distribution in rat hypothalamus was determined after 60 min of intravenous administration of the compound; [125I]- is used as radioactive isotope; type: ADME, tissue-based; conditions: in vivo, 1 h; outline: as §3
[26] = Regional brain distribution in rat cortex was determined after 2 min of intravenous administration of the compound; [125I]- is used as radioactive isotope; type: ADME; conditions: in vivo; outline: as §3
[27] = Regional brain distribution in rat striatum was determined after 60 min of intravenous administration of the compound; [125I]- is used as radioactive isotope; type: ADME, tissue-based; conditions: in vivo, 1 h; outline: as §3
[28] = Distribution ratio in striatum and cerebellum was determined after 2 min of intravenous administration of the compound; [125I]- is used as radioactive isotope; type: ADME, tissue-based; conditions: rat; outline: as §5
[29] = Distribution ratio in hippocampus and cerebellum was determined after 60 min of intravenous administration of the compound; [125I]- is used as radioactive isotope; type: ADME, tissue-based; conditions: rat, 1 h; outline: as §4
[30] = Biodistribution in rat brain was determined after 11 hours of intravenous administration of the compound; [125I]- is used as radioactive isotope; type: ADME, organism-based; conditions: in vivo; outline: as §1
[31] = Biodistribution in rat liver was determined after 6 hours of intravenous administration of the compound; [125I]- is used as radioactive isotope; type: ADME, organism-based; conditions: in vivo; outline: as §1

Compound: CN(C)Cc1ccccc1Oc1ccc(I)cc1N
- Dose [1]: 0.02%
- Dose [2]: 13.9%
- Dose/g [3]: 1.25%
- Dose [4]: 2.52%
- Dose [5]: 0.61%
- Dose [6]: 0.84%
- Dose/g [7]: 1.35%
- Dose/g [8]: 0.01%
- Dose/g [9]: 1.92%
- Ki [10]: 309 nM
- Dose [11]: 2.67%
- Dose [12]: 4.27%
- Dose/g [13]: 0.01%
- Dose [14]: 0.33%
- Dose [15]: 3.56%
- Dose [16]: 3.29%
- Dose [17]: 0.06%
- Dose [18]: 12.9%
- Dose [19]: 0.27%
- Dose [20]: 3.52%
- Dose/g [21]: 0.44%
- Dose/g [22]: 1.12%
- Dose [23]: 4.9%
- Dose/g [24]: 0.04%
- Dose/g [25]: 1.18%
- Dose/g [26]: 1.16%
- Dose/g [27]: 1.02%
- Dose/g [28]: 0.01%
- Dose/g [29]: 1.3%
- Dose [30]: 0.02%
- Dose [31]: 3.59%

— ChEMBL document CHEMBL1137220, “2-(2-(dimethylaminomethyl)phenoxy)-5-iodophenylamine: an improved serotonin transporter imaging agent” (J Med Chem, 2004)
